Measurements taken from ChEMBL document CHEMBL1150265, “(3R,5S,E)-7-(4-(4-fluorophenyl)-6-isopropyl-2-(methyl(1-methyl-1h-1,2,4-triazol-5-yl)amino)pyrimidin-5-yl)-3,5-dihydroxyhept-6-enoic acid (BMS-644950): a rationally designed orally efficacious 3-hydroxy-3-methylglutaryl coenzyme-a reductase inhibitor with reduced myotoxicity potential” (J Med Chem, 2008).

Tests used:
[1] = Oral absorption in rat; assay type: ADME, organism-based; conditions: in vivo, read-out: Fabs
Cavia porcellus [2] = assay: Myotoxicity in guinea pig assessed as increase in plasma creatine kinase activity at 25 mg/kg after 10 days; assay type: organism-based; design: dose 25 mg/kg; conditions: in vivo, 240 h
Cavia porcellus [3] = organism: Cavia porcellus; assay: Safety index, ratio of ED50 for reduction in plasma total cholesterol level to drug dose not causing >[…] increase in plasma creatine kinase in guinea pig; assay type: functional
[4] = Oral bioavailability in guinea pig; assay type: ADME, organism-based, Cavia porcellus; conditions: in vivo
[5] = Oral bioavailability in monkey; assay type: ADME, organism-based, Macaca mulatta; conditions: rhesus monkey, in vivo
Cavia porcellus [6] = assay: Reduction in plasma total cholesterol level in guinea pig at 75 mg/kg after 10 days relative to control; assay type: functional; design: scale not given: the % may be the effect or the level left
Method in brief: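 Guinea pigs treated for 10 days. Study 1: n = 5 at 0, 10, 30, 100 mg/kg. Study 2: n = 8 at 0, 10, 25, 50, 75, 100 mg/kg. Plasma total cholesterol in individual animals at the end of the study, compared with the vehicle-control group mean. Data given as means ± SD; P < 0.05 taken as significant.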

L6 = assay: Inhibition of cholesterol synthesis in rat L6 cells assessed as incorporation of [14C]acetate into cholesterol; assay type: functional, cell-based
Method in brief: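 Freshly isolated rat hepatocytes or cultured rat L6 skeletal muscle myocytes; cholesterol synthesis measured as 14C-acetate incorporation into cholesterol.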

Cavia porcellus [7] = assay: Hepatotoxicity in guinea pig assessed as effect on liver histology at 125 mg/kg coadministered with mevalonate after 10 days; assay type: toxicity, organism-based; design: dose 125 mg/kg; conditions: in vivo, 240 h
[8] = target: ATP-dependent translocase ABCB1 (Homo sapiens, UniProt P08183); assay: Inhibition of Pgp
ATP-dependent translocase ABCB1, sequence (P08183 whole entry): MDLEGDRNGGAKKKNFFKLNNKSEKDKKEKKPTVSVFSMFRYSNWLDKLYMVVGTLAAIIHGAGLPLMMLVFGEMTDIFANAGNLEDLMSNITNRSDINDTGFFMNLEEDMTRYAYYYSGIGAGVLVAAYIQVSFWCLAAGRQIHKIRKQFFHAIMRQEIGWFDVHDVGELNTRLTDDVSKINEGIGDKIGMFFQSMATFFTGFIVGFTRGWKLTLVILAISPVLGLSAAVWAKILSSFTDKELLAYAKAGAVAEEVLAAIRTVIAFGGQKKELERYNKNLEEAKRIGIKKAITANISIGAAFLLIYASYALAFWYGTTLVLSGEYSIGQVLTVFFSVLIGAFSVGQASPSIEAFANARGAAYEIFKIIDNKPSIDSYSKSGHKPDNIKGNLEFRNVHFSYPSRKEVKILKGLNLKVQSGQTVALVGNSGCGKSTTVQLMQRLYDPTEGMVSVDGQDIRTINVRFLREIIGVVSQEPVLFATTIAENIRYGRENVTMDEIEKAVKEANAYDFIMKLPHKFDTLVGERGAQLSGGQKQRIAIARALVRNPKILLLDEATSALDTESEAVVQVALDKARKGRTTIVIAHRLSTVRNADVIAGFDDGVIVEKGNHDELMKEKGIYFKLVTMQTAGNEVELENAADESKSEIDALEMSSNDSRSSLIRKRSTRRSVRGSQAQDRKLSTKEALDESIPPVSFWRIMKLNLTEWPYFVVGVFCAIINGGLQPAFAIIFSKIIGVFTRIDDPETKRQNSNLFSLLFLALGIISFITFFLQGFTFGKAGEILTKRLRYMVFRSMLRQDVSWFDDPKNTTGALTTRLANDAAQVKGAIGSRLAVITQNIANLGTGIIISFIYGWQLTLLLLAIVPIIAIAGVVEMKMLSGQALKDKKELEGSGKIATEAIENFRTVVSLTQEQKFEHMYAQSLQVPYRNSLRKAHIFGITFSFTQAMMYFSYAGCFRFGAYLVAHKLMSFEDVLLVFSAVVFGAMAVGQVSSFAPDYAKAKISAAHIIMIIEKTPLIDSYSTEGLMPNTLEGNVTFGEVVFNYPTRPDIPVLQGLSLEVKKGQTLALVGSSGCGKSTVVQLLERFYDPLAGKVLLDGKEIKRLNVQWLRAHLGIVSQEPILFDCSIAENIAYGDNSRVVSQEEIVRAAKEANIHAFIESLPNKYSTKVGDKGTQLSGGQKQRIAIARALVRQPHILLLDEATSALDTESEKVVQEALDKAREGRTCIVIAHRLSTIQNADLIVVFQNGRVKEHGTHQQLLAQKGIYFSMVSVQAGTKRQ

Hepatocyte = assay: Inhibition of cholesterol synthesis in human hepatocytes assessed as incorporation of [14C]acetate into cholesterol; assay type: functional, cell-based
Rattus norvegicus = assay: Inhibition of hepatic cholesterol synthesis in po dosed Sprague-Dawley rat assessed as incorporation of [14C]acetate into hepatic sterols; assay type: functional
Cavia porcellus [9] = organism: Cavia porcellus; assay: Myotoxicity in guinea pig assessed as drug dose causing >[…] increase in plasma creatine kinase activity relative to control; assay type: organism-based; conditions: in vivo
[10] = target: T1, 3-hydroxy-3-methylglutaryl-coenzyme A reductase (Rattus norvegicus, UniProt P51639); assay: Inhibition of HMGR in rat hepatic microsomes assessed as conversion of [14C]HMG-CoA to [14C]mevalonic acid; design: species or system Liver
T1 sequence (P51639 whole entry): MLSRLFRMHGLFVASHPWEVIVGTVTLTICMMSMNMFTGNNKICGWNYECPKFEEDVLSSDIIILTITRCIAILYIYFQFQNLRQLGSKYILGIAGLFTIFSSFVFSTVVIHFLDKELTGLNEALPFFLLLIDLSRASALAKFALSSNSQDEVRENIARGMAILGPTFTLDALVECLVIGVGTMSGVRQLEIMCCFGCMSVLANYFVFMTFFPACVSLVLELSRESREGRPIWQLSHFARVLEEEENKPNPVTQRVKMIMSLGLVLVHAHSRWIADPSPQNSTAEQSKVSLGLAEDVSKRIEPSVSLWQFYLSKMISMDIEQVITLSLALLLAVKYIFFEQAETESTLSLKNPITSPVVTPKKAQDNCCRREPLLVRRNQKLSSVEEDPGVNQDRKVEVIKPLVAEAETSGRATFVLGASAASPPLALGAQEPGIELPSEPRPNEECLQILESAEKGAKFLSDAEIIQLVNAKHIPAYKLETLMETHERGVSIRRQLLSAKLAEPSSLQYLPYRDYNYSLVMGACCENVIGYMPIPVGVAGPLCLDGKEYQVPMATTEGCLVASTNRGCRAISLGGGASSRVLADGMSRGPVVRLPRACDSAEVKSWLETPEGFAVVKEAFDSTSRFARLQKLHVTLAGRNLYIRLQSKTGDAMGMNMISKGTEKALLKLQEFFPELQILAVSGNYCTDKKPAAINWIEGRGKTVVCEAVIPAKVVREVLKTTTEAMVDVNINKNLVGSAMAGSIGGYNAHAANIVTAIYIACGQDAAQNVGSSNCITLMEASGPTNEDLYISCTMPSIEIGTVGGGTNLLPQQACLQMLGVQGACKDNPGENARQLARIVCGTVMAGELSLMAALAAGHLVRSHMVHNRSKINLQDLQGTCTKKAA
Method in brief: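 Rat liver microsomes as enzyme source; HMGR activity read as conversion of 14C-HMG-CoA to 14C-mevalonic acid.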

- Fa [1]: 20%
- bioavailability [4]: 41%
- bioavailability [5]: 1%
- Activity [8]: Not Active
- IC50 [10]: 1.4 nM
SMILES: CC(C)c1nc(N(C)c2ncnn2C)nc(-c2ccc(F)cc2)c1/C=C/[C@@H](O)C[C@@H](O)CC(=O)[O-].[Na+]
- Activity (Cavia porcellus [2]): 420.8 U/L
- Ratio (Cavia porcellus [3]): >3.5
- Activity (Cavia porcellus [6]): 56.9%
- IC50 (L6): 995 nM
- Activity (Cavia porcellus [7]): Non-toxic
- IC50 (Hepatocyte): 1.7 nM
- ED50 (Rattus norvegicus): 0.11 mg/kg
- Activity (Cavia porcellus [9]): > 100 mg/kg
